From the RNAGym collection of RNA variant scans (doi:10.1002/anie.201605470)

B1: Osa-1-4 twister ribozyme (parent)
chain: CCGCCUAACACUGCCAAUGCCGGUCCCAAGCCCGGAUAAAAGUGGAGGGGGCGG

Variants of: B1
Assay: self-cleavage, relative activity (ratio to wild type); higher = more cleavage; co-transcriptional
Procedure, shortened: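 The 48 positions downstream of the cleavage site in a 54-nucleotide Oryza sativa twister ribozyme template were synthesised at 97 % wild-type base and 1 % of each other base. The template was transcribed in vitro at 37 °C for 2 h, with self-cleavage allowed during transcription. Reads with or without upstream sequence after deep sequencing marked cleavage status, and relative activity is fraction cleaved normalised to wild type.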

| Variant | self-cleavage |
| --- | --- |
| CCGCCUAACACUGCCAAUGCCGGUCCCAGGCCCGGAUAAAAGUAGAGGGGGCGG [A29G G44A] | 0.07 |
| CCGCCUAACACUGCCAAUGCCGGUCCCAGGCCCGGAUAAAAGUUGAGGGGGCGG [A29G G44U] | 0.08 |
| CCGCCUAACACUGCCAAUGCCGGUCCCAGGCCCGGAUAAAAGUCGAGGGGGCGG [A29G G44C] | 0.16 |
| CCGCCUAACACUGCCAAUGCCGGUCCCAGGCCCGGAUAAAAGUGGAGGGGGCAG [A29G G53A] | 0.07 |
| CCGCCUAACACUGCCAAUGCCGGUCCCAGGCCCGGAUAAAAGUGGAGGGGGCUG [A29G G53U] | 0.07 |
| CCGCCUAACACUGCCAAUGCCGGUCCCAGGCCCGGAUAAAAGUGGAGGGGGCCG [A29G G53C] | 0.06 |
| CCGCCUAACACUGCCAAUGCCGGUCCCAGGCCCGGAUAAAAGUGGAGGGGGCGU [A29G G54U] | 0.37 |
| CCGCCUAACACUGCCAAUGCCGGUCCCAGGCCCGGAUAAAAGUGGAGGGGGCGA [A29G G54A] | 0.15 |
| CCGCCUAACACUGCCAAUGCCGGUCCCAGGCCCGGAUAAAAGUGGAGGGGGCGC [A29G G54C] | 0.08 |
| CCGCCUAACACUGCCAAUGCCGGUCACAGGCCCGGAUAAAAGUGGAGGGGGCGG [A29G C26A] | 0.04 |
| CCGCCUAACACUGCCAAUGCCGGUCGCAGGCCCGGAUAAAAGUGGAGGGGGCGG [A29G C26G] | 0.1 |
| CCGCCUAACACUGCCAAUGCCGGUCUCAGGCCCGGAUAAAAGUGGAGGGGGCGG [A29G C26U] | 0.08 |
| CCGCCUAACACUGCCAAUGCCGGUCCCAUGCCCGGCUAAAAGUGGAGGGGGCGG [A29U A36C] | 0.03 |
| CCGCCUAACACUGCCAAUGCCGGUCCCAUGCCCGGGUAAAAGUGGAGGGGGCGG [A29U A36G] | 0.24 |
| CCGCCUAACACUGCCAAUGCCGGUCCCAUGCCCGGUUAAAAGUGGAGGGGGCGG [A29U A36U] | 0.17 |
| CCGCCUAACACUGCCAAUGCCGGUCCCAGGCCCGGAUAAAAAUGGAGGGGGCGG [A29G G42A] | 0.06 |
| CCGCCUAACACUGCCAAUGCCGGUCCCAGGCCCGGAUAAAAUUGGAGGGGGCGG [A29G G42U] | 0.04 |
| CCGCCUAACACUGCCAAUGCCGGUCCCAGGCCCGGAUAAAACUGGAGGGGGCGG [A29G G42C] | 0.06 |
| CCGCCUUACACUGCCAAUGCCGGUCCCAUGCCCGGAUAAAAGUGGAGGGGGCGG [A29U A7U] | 0.05 |
| CCGCCUCACACUGCCAAUGCCGGUCCCAUGCCCGGAUAAAAGUGGAGGGGGCGG [A29U A7C] | 0.02 |
| CCGCCUGACACUGCCAAUGCCGGUCCCAUGCCCGGAUAAAAGUGGAGGGGGCGG [A29U A7G] | 0.06 |
| CCGCCUAACACUGCCAAUGCCGGUCCCAUGCCCGGAUUAAAGUGGAGGGGGCGG [A29U A38U] | 0.09 |
| CCGCCUAACACUGCCAAUGCCGGUCCCAUGCCCGGAUCAAAGUGGAGGGGGCGG [A29U A38C] | 0.08 |
| CCGCCUAACACUGCCAAUGCCGGUCCCAUGCCCGGAUGAAAGUGGAGGGGGCGG [A29U A38G] | 0.09 |

| Variant | self-cleavage |
| --- | --- |
| CCGCCUAACACUGCCAAAGCCGGUCCCAGGCCCGGAUAAAAGUGGAGGGGGCGG [A29G U18A] | 0.23 |
| CCGCCUAACACUGCCAACGCCGGUCCCAGGCCCGGAUAAAAGUGGAGGGGGCGG [A29G U18C] | 0.23 |
| CCGCCUAACACUGCCAAGGCCGGUCCCAGGCCCGGAUAAAAGUGGAGGGGGCGG [A29G U18G] | 0.34 |
| CCGCCUAACACUGCCAAUGCCGGUCCCAUGCCCGGAUAAAAGUGGAGGGGGCGG [A29U] | 0.21 |
| CCGCCUAACACUGCCAAUGCCGGUCCCAGGGCCGGAUAAAAGUGGAGGGGGCGG [A29G C31G] | 0.05 |
| CCGCCUAACACUGCCAAUGCCGGUCCCAGGACCGGAUAAAAGUGGAGGGGGCGG [A29G C31A] | 0.02 |
| CCGCCUAACACUGCCAAUGCCGGUCCCAGGUCCGGAUAAAAGUGGAGGGGGCGG [A29G C31U] | 0.12 |
| CCGCCUAACACUGCCAAUGCCGGUCCCAGGCCCGGAUAAAAGUGGAGGGGGAGG [A29G C52A] | 0.16 |
| CCGCCUAACACUGCCAAUGCCGGUCCCAGGCCCGGAUAAAAGUGGAGGGGGGGG [A29G C52G] | 0.22 |
| CCGCCUAACACUGCCAAUGCCGGUCCCAGGCCCGGAUAAAAGUGGAGGGGGUGG [A29G C52U] | 0.34 |
| CCGCCUAACACUGCCAAUGCCGGACCCAGGCCCGGAUAAAAGUGGAGGGGGCGG [A29G U24A] | 0.07 |
| CCGCCUAACACUGCCAAUGCCGGGCCCAGGCCCGGAUAAAAGUGGAGGGGGCGG [A29G U24G] | 0.02 |
| CCGCCUAACACUGCCAAUGCCGGCCCCAGGCCCGGAUAAAAGUGGAGGGGGCGG [A29G U24C] | 0.08 |
| CCGCCUAACACUGCCAAUGCCGGUCCCAGGCCCGGAUAAAAGUGCAGGGGGCGG [A29G G45C] | 0.03 |
| CCGCCUAACACUGCCAAUGCCGGUCCCAGGCCCGGAUAAAAGUGUAGGGGGCGG [A29G G45U] | 0.04 |
| CCGCCUAACACUGCCAAUGCCGGUCCCAGGCCCGGAUAAAAGUGAAGGGGGCGG [A29G G45A] | 0.05 |
| CCGCCUAACACUGCCAAUGCCGGUCCCAGGCCCGCAUAAAAGUGGAGGGGGCGG [A29G G35C] | 0.05 |
| CCGCCUAACACUGCCAAUGCCGGUCCCAGGCCCGAAUAAAAGUGGAGGGGGCGG [A29G G35A] | 0.24 |
| CCGCCUAACACUGCCAAUGCCGGUCCCAGGCCCGUAUAAAAGUGGAGGGGGCGG [A29G G35U] | 0.16 |
| CCGCCUAACACUGCCAAUGCCGGUCCCAGGCCCGGAUAAAAGUGGAGAGGGCGG [A29G G48A] | 0.04 |
| CCGCCUAACACUGCCAAUGCCGGUCCCAGGCCCGGAUAAAAGUGGAGCGGGCGG [A29G G48C] | 0.04 |
| CCGCCUAACACUGCCAAUGCCGGUCCCAGGCCCGGAUAAAAGUGGAGUGGGCGG [A29G G48U] | 0.03 |
| CCGCCUAACACUGCCAAUGCCGGUCCCAGGCCCGGAUAAAAGGGGAGGGGGCGG [A29G U43G] | 0.06 |
| CCGCCUAACACUGCCAAUGCCGGUCCCAGGCCCGGAUAAAAGCGGAGGGGGCGG [A29G U43C] | 0.08 |
